These results are taken from ChEMBL document CHEMBL4665761, “Optimizing the Benefit/Risk of Acetyl-CoA Carboxylase Inhibitors through Liver Targeting” (J Med Chem, 2020).

Data set [1] is described as follows: AUC (0 to 24 hrs) in Wistar-Hannover rat plasma at 4 mg/kg, po and measured up to 24 hrs by LC/MS-MS analysis. The class given is ADME, organism-based. The arrangement: route oral, dose 4 mg/kg, time <=24. An outline of the steps: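 Male Wistar-Hannover rats (240–350 g), housed singly after 1 week of acclimation, were dosed orally. AUC0–24 came from plasma concentration–time data by the linear trapezoidal rule, averaged for n = 2. Lower detection limit was 1 ng/mL.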

Data set [2] can be described thus: Oral bioavailability in Wistar-Hannover rat plasma at 4 mg/kg and measured up to 24 hrs by LC/MS-MS analysis. The class given is ADME, organism-based. An outline of the steps: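 Plasma concentration–time data, n = 2, averaged. Cmax and Tmax read directly from the data. AUC0–24 by the linear trapezoidal rule. F calculated as dose-normalized AUC PO/IV.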
In a further data set the target is Cytochrome P450 1A2 (Homo sapiens, UniProt P05177). As to the kind of experiment: inhibition of CYP1A2 in human liver microsomes. The class given is ADME. Background: Liver microsomes are vesicles of endoplasmic reticulum, rich in cytochrome P450 enzymes.
Cytochrome P450 1A2, sequence (P05177 whole entry): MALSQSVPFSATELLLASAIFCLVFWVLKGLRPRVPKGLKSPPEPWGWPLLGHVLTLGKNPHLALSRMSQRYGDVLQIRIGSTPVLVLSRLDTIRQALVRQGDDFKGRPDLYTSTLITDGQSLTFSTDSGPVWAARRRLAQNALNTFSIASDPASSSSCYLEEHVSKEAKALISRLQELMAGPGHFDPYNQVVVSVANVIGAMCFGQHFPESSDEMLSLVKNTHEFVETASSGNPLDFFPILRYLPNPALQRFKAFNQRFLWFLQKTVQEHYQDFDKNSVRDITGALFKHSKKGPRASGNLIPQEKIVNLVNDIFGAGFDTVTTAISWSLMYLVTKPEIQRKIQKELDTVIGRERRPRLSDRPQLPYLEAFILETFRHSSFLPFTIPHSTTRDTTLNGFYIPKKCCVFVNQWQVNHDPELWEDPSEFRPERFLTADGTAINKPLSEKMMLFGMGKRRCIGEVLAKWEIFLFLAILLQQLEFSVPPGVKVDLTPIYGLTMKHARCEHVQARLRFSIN
Data set [3] deals with UDP-glucuronosyltransferase 1A9 (Homo sapiens, UniProt O60656). Nature of the data set: Inhibition of UGT1A9 in human liver microsomes incubated for 30 mins in presence of UDPGA by LC-MS/MS analysis. Format: ADME.
UDP-glucuronosyltransferase 1A9, sequence (O60656 whole entry): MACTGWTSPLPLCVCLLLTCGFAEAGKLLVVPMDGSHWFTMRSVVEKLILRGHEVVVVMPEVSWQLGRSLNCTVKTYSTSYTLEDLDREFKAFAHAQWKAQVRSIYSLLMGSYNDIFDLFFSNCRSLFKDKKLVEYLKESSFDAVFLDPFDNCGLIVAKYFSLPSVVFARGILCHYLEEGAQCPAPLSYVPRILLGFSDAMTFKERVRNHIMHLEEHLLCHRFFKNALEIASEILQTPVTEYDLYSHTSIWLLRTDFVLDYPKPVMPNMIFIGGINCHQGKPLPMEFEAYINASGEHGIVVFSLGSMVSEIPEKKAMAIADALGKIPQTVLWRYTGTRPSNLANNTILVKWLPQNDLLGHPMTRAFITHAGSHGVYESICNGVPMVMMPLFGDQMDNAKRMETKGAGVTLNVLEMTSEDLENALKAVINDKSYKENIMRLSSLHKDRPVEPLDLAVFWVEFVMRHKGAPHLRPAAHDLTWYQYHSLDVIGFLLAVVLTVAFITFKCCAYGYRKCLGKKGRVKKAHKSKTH
The next data set deals with Cytochrome P450 2B6 (Homo sapiens, UniProt P20813). Nature of the data set: inhibition of CYP2B6 in human liver microsomes. The class given is ADME.
Cytochrome P450 2B6, sequence (P20813 whole entry): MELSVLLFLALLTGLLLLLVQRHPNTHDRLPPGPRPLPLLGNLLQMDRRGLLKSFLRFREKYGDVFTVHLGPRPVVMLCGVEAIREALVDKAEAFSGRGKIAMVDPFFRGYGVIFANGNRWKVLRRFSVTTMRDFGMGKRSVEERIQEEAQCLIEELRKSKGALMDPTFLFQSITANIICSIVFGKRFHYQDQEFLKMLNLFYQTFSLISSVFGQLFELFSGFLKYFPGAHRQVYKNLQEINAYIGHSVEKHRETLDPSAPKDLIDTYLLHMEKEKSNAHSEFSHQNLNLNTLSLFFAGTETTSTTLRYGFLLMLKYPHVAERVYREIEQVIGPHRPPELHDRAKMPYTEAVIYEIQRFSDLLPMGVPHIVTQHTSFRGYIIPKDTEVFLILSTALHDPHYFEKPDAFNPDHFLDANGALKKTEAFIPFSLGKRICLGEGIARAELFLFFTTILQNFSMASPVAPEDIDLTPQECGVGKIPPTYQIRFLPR
For another data set, the system named is Rattus norvegicus. Nature of the data set: Effect on triglyceride accumulation in Sprague-Dawley rat high fat dietary model at 3 mg/kg, po assessed as reduction in triglyceride level after 42 days by XPT clinical analyzer. The arrangement: scale not given: the % may be the effect or the level left. The class given is functional. The settings on record: time 42 day. Put shortly:
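High-fat-diet-fed Sprague-Dawley rats dosed orally for 42 days, with chow-fed and vehicle controls, n = 10 per group. Read-out is hepatic triglyceride, reported as mean ± SEM.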

Data set [4] can be described thus: Induction of CYP1A2 mRNA expression in human hepatocytes at 0.5 to 200 uM. The class given is ADME, cell-based, Hepatocyte. To be noted: dose 0.5-200 µM. An outline of the steps:
(§1)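 Individual human hepatocyte lots treated at 0.5–200 µM. Read-out is messenger RNA levels of CYP1A2 and CYP3A4.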

Data set [5] concerns the target Solute carrier organic anion transporter family member 1B3 (Homo sapiens, UniProt Q9NPD5). Nature of the data set: Inhibition of human OATP1B3 expressed in HEK293 cells n presence of rosuvastatin. Format: cell-based.
Another data set concerns the target Cytochrome P450 3A4 (Homo sapiens, UniProt P08684). As to the kind of experiment: inhibition of CYP3A4 in human liver microsomes. The class given is ADME.
Data set [6] in a line: Clearance in cynomolgus monkey plasma at 1 mg/kg, iv and measured up to 72 hrs by LC/MS-MS analysis. Format: ADME, organism-based, Macaca fascicularis. An outline of the steps: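 Cynomolgus monkeys dosed 1 mg/kg IV as the tris salt in 2% N-methylpyrrolidone/98% sulfobutylether-β-cyclodextrin (12.5%) in 50 mM TRIS, pH 8.0, or PO as the tris salt. Plasma was analysed by LC-MS/MS, n = 2. CL = IV dose/AUC; Vss = dose/(AUC × elimination rate constant); Cmax taken from observed data.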

The nature of data set [7]: Ratio of drug uptake in Wistar-Hannover rat liver to plasma at 10 mg/kg, po after 6 hrs by LC/MS-MS analysis. The class given is ADME, organism-based. The settings on record: liver and plasma. Put shortly:
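Male Wistar-Hannover rats (n = 2 or 3) dosed orally as a suspension in 0.5% methyl cellulose with 0.1% Tween 80. Plasma and liver sampled 6 h post-dose. Kp is total liver/plasma; Kpu,u uses unbound fractions from equilibrium dialysis of plasma and liver.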

The next data set concerns the target Cytochrome P450 2C8 (Homo sapiens, UniProt P10632). Nature of the data set: inhibition of CYP2C8 in human liver microsomes. Format: ADME.
The nature of data set [8]: Induction of CYP3A4 mRNA expression in human hepatocytes at 0.5 to 200 uM. The class given is ADME, cell-based, Hepatocyte. To be noted: dose 0.5-200 µM. Put shortly: as §1
Data set [9] addresses Solute carrier family 22 member 6 (Homo sapiens, UniProt Q4U2R8). As to the kind of experiment: Inhibition of human SLC22A6 expressed in HEK293 cells in presence of para-aminohippuric acid/metformin. The class given is cell-based.
The nature of data set [10]: Inhibition of DNL in po dosed Sprague-Dawley rat assessed as reduction in DNL level in liver pretreated with one hr followed by [14C]-acetate treatment and measured after 1 hr. The class given is functional, organism-based. An outline of the steps: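 Sprague-Dawley rats given single oral doses of 0.03–300 mg/kg in 0.5% methyl cellulose vehicle, n = 16 per dose. Read-out is incorporation of 14C-acetate into lipids in liver, bone marrow and lung, measured at 2 h post-dose relative to vehicle. Data are mean ± SEM. EC50 is reported with a 95% confidence interval.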

Data set [11] is described as follows: Inhibition of rat ACC2 using acetyl-CoA as substrate incubated for 20 mins in presence of [14C]O3 by liquid scintillation counting method. An outline of the steps: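 Purified rat isozyme in a 96-well radioenzymatic assay measuring incorporation of [14C]-bicarbonate into [14C]-malonyl-CoA. Dose-response run at saturating ATP, where IC50 approximates Ki for uncompetitive inhibitors.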

The target in data set [12] is Broad substrate specificity ATP-binding cassette transporter ABCG2 (Homo sapiens, UniProt Q9UNQ0). As to the kind of experiment: Inhibition of human ABCG2 expressed in MDCK2-LE cells in presence of […]. Format: cell-based, MDCKII-LE.
In data set [13] the target is Solute carrier organic anion transporter family member 1B1 (Homo sapiens, UniProt Q9Y6L6). Nature of the data set: Inhibition of human OATP1B1 expressed in HEK293 cells n presence of rosuvastatin. Format: cell-based.
For the next data set, the system named is CHO. Nature of the data set: Genotoxicity in CHO cells in presence of (aroclor-induced rat liver S9 fraction/NADPH by micronucleus test. The settings on record: chinese hamster. Format: toxicity, cell-based, Cricetulus griseus. Put shortly:
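In vitro micronucleus assay in Chinese hamster ovary or TK6 cells, run with and without metabolic activation by aroclor-induced rat liver S9 fraction plus NADPH.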

A short description of data set [14]: Ratio of drug uptake in Wistar-Hannover rat unbound liver to plasma concentration at 10 mg/kg, po after 6 hrs by LC/MS-MS analysis. The class given is ADME, organism-based. The settings on record: other tissue. Put shortly: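 Male Wistar-Hannover rats (n = 2 or 3) dosed orally as a suspension in 0.5% methyl cellulose with 0.1% Tween 80. Total plasma and liver concentrations taken 6 h post-dose. Converted to unbound values using fraction unbound in plasma and liver from equilibrium dialysis. Kpu,u = ratio of mean free liver to free plasma concentration.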

The next data set addresses Acetyl-CoA carboxylase 1 (Rattus norvegicus, UniProt P11497). As to the kind of experiment: Inhibition of rat ACC1 using acetyl-CoA as substrate incubated for 20 mins in presence of [14C]O3 by liquid scintillation counting method. Put shortly:
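Radioenzymatic assay with purified ACC isozymes, measuring [14C]-bicarbonate incorporation into [14C]-malonyl-CoA. Mode of inhibition taken from substrate concentration-dependence experiments varying ATP or carbonate. IC50 dose-response run at saturating ATP.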

For another data set, the target named is Cytochrome P450 2C9 (Homo sapiens, UniProt P11712). As to the kind of experiment: inhibition of CYP2C9 in human liver microsomes. Format: ADME.
Cytochrome P450 2C9, sequence (P11712 whole entry): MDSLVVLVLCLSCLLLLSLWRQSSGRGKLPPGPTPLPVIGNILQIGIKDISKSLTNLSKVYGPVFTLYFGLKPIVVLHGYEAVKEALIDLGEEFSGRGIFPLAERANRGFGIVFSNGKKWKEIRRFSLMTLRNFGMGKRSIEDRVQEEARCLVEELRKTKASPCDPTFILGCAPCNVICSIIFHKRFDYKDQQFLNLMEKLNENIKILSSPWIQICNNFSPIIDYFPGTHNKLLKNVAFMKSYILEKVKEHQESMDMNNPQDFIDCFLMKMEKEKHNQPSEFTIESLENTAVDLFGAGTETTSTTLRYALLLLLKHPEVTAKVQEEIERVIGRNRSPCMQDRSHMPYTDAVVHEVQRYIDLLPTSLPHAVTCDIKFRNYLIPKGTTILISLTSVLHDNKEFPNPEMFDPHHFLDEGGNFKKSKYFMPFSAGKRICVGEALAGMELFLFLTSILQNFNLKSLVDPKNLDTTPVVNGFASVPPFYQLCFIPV
A further data set deals with NTCP (Homo sapiens, UniProt Q14973). As to the kind of experiment: Substrate activity at human NTCP stably expressed in HEK293 cells assessed as ratio of total to passive cellular uptake at 1 uM incubated for 0.5 to 4 mins by LC/MS-MS analysis. The class given is cell-based. To be noted: HEK293 cells stably expressing human NTCP, time 0.5-4 min. An outline of the steps:
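HEK293 cells stably transfected with the transporter, plus wild-type cells, grown to confluence in DMEM with 10% heat-inactivated FBS and 5 µg/mL blasticidin. Washed with HBSS/20 mM HEPES, pH 7.4, then incubated with compound at 37 °C for 0.5–4.0 min. Cells washed ice-cold, lysed in MeOH for LC-MS/MS, uptake normalized to BCA protein. Ratio = transfected/wild-type uptake, averaged over time points.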

Each structure is given as a SMILES string.

Solute carrier organic anion transporter family member 1B3, sequence (Q9NPD5 whole entry): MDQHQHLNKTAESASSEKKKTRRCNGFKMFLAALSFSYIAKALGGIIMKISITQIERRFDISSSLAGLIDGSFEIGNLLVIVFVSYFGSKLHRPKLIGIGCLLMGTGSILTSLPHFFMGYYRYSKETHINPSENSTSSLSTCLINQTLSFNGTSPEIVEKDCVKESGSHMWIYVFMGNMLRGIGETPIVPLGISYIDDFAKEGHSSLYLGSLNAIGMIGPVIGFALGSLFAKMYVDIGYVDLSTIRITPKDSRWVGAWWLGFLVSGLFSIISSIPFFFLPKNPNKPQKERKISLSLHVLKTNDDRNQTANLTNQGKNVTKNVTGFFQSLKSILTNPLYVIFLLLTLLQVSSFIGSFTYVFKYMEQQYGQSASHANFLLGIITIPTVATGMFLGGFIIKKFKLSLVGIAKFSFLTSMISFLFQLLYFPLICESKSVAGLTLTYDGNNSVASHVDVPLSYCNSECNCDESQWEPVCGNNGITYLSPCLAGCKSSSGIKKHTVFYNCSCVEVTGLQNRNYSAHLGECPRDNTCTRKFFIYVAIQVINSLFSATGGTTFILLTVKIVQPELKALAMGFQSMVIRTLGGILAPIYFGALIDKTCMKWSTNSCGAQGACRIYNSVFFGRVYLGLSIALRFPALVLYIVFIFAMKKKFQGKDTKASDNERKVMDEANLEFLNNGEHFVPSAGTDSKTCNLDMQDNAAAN
Solute carrier family 22 member 6, sequence (Q4U2R8 whole entry): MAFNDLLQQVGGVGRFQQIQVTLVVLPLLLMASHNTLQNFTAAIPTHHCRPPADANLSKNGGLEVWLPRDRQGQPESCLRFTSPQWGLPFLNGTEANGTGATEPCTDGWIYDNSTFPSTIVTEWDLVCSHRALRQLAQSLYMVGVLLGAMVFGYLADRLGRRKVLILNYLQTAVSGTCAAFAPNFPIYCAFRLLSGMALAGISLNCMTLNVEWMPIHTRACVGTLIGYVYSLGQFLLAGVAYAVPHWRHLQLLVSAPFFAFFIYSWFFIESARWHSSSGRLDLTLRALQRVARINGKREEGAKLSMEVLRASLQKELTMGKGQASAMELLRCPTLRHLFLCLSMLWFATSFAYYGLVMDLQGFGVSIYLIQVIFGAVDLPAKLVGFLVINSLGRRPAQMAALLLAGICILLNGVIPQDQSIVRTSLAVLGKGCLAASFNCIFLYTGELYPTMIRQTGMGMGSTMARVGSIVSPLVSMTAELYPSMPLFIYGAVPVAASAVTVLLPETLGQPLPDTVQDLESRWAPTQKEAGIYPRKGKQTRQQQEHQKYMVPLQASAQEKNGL
NTCP, sequence (Q14973 whole entry): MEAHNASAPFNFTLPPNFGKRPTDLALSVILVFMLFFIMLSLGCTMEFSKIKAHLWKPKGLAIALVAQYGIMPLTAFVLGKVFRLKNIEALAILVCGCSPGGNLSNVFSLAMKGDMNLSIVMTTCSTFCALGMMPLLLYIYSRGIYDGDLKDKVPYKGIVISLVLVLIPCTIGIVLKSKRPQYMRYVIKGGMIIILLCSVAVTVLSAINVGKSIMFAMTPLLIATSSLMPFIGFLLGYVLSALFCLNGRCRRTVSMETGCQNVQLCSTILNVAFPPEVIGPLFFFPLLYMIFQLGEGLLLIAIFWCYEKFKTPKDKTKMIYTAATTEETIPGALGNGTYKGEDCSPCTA
Cytochrome P450 2C8, sequence (P10632 whole entry): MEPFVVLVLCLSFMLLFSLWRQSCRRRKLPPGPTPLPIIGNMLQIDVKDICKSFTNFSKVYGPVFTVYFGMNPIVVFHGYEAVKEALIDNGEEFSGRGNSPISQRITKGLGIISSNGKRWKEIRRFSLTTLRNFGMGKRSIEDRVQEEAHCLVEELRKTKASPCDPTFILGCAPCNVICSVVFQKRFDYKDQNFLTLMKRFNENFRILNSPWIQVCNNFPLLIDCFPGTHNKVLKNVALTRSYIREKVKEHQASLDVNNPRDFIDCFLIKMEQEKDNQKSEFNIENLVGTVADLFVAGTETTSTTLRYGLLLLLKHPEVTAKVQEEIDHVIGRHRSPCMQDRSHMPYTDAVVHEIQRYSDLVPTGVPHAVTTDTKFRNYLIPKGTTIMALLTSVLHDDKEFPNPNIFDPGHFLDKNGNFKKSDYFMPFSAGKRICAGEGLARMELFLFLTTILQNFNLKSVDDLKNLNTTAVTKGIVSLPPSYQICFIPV
Cytochrome P450 3A4, sequence (P08684 whole entry): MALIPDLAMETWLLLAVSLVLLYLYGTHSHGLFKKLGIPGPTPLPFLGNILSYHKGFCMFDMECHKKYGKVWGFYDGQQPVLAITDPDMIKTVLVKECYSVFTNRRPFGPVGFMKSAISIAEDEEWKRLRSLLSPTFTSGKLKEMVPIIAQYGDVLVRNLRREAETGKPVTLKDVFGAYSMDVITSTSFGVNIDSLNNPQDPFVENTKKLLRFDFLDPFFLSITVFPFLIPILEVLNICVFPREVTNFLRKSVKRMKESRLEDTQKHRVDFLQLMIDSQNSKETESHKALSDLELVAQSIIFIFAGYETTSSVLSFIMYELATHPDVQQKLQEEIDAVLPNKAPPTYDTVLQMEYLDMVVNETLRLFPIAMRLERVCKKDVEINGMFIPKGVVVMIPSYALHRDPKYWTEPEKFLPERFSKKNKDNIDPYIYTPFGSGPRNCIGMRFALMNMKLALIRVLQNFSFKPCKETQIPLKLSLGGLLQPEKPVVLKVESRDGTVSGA

Usually AUC(0-t) stands for the area under the concentration-time curve up to a stated or last time point. In general, bioavailability refers to dose-corrected exposure relative to a reference, in per cent. For `COc1cc(C(=O)N2CCC3(CC2)CC(=O)c2nn(C(C)(C)C)cc2O3)cc(-c2ccc(C(=O)O)cc2)n1`, the AUC(0-t) in [1] was 322 ng·h/mL. In addition, the bioavailability in [2] was 27%.
One may read the IC50 as the concentration that inhibits the measured activity by half. As a reminder, the clearance is the volume of plasma or blood freed of the substance per unit of time. As usually defined, the Kp is the ratio of the level in a tissue or fluid to that in plasma or blood. Usually EC50 stands for the concentration needed to bring the measured effect to its halfway point. For `COc1cc(C(=O)N2CCC3(CC2)CC(=O)c2c(cnn2C(C)C)C3)cc(-c2ccc(C(=O)O)cc2)n1` [CLESACOSTAT], the IC50 is above 50 µM on Cytochrome P450 1A2; above 20 µM in data set [3]; above 50 µM against Cytochrome P450 2B6; 137 µM in data set [5]; above 50 µM against Cytochrome P450 3A4; above 50 µM at Cytochrome P450 2C8. For the same compound, the IC50 in [9] was above 30 µM; in data set [11] it was 0.00824 µM; in data set [12] it was 68 µM; in data set [13], 11.7 µM; at Acetyl-CoA carboxylase 1 it was 0.00753 µM; against Cytochrome P450 2C9, above 50 µM. Further, the Activity is on record as 30% in the data set on Rattus norvegicus, “Not Active” in data set [4], “Not Active” in [8] and “Non-Toxic” with CHO. Further, the clearance in data set [6] worked out at 1.3 mL/min/kg. The Kp at 6 h in data set [7] worked out at 78. Moreover, in [10], the EC50 came out at 0.0054 µM. Besides, in data set [14], the Ratio turned out to be 132. At NTCP, the uptake ratio at 1 µM was determined as 3.2.
